Assay results reported in ChEMBL document CHEMBL3351814, “Discovery of selective hexapeptide agonists to human neuromedin U receptors types 1 and 2” (J Med Chem, 2014).
Calls of active or inactive are those of the source. The calls are words filed in the database; no cut-off is given here. Where a SMILES comes first, the peptide text is derived from it. [ ]: non-standard residue; d: D form. The star is where a group is joined. Quinoline(6-carbonyl) = O=C(c1ccc2ncccc2c1)*; Propanoyl(3-(3-pyridyl)) = O=C(CCc1cccnc1)*; Acetyl(pyridin-2-yl) = O=C(Cc1ccccn1)*; 1Nal = N[C@@H](Cc1cccc2ccccc12)C(=O)O; Propanoyl(3-cHex) = O=C(CCC1CCCCC1)*; Acetyl(3-pyridyl) = O=C(Cc1cccnc1)*; Acetyl(4-pyridyl) = O=C(Cc1ccncc1)*; Hydrocinnamoyl = O=C(CCc1ccccc1)*; Quinaldoyl = O=C(c1ccc2ccccc2n1)*; hArg = N=C(N)NCCCC[C@H](N)C(=O)O; hPhe = N[C@@H](CCc1ccccc1)C(=O)O; Tic = O=C(O)[C@@H]1Cc2ccccc2CN1; Phg = N[C@H](C(=O)O)c1ccccc1; Pip = O=C(O)[C@@H]1CCCCN1; Dab = NCC[C@H](N)C(=O)O; Nva = CCC[C@H](N)C(=O)O; Dap = NC[C@H](N)C(=O)O; PhAc = O=C(Cc1ccccc1)*; X1 = O=C(Cn1ccnc1)*

What was measured:
Assay type in all cases: functional, cell-based
[1] = target: T1, Neuromedin-U receptor 1 (Mus musculus, UniProt O55040); assay: Agonist activity at mouse NMUR1 expressed in HEK293 cells by calcium mobilization assay
T1 sequence (O55040 whole entry): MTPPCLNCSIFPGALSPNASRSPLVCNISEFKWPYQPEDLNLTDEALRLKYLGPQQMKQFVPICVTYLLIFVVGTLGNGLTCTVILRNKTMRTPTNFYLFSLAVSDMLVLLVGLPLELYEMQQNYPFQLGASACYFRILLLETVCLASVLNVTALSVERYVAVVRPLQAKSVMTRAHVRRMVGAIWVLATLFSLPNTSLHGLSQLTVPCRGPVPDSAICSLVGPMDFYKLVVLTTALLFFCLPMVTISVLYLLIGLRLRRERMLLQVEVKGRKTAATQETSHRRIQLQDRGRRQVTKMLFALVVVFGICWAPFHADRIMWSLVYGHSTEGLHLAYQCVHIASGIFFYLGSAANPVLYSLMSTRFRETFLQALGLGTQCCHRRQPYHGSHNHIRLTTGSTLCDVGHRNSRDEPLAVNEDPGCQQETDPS

[2] = target: Neuromedin-U receptor 2 (Mus musculus, UniProt Q8BZ39); assay: Agonist activity at mouse NMUR2 expressed in HEK293 cells by calcium mobilization assay
Chain of Neuromedin-U receptor 2 (Mus musculus, UniProt Q8BZ39) (Q8BZ39 whole entry): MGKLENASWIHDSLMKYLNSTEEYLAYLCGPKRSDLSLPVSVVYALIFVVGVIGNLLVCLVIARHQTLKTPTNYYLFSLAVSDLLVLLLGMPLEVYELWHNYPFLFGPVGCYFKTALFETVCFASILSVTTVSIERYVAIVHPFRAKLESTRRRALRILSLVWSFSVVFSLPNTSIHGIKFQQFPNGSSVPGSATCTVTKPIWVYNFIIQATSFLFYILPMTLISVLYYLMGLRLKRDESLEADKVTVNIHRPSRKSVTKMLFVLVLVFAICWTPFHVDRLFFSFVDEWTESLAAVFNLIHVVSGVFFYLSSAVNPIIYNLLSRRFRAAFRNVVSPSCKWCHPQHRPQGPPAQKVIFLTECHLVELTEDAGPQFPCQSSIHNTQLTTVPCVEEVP

[3] = target: T2, Neuromedin-U receptor 1 (Homo sapiens) (UniProt Q9HB89); assay: Agonist activity at human NMUR1 expressed in HEK293 cells at 1 to 100 nM by calcium mobilization assay relative to NMU
T2 sequence (whole entry): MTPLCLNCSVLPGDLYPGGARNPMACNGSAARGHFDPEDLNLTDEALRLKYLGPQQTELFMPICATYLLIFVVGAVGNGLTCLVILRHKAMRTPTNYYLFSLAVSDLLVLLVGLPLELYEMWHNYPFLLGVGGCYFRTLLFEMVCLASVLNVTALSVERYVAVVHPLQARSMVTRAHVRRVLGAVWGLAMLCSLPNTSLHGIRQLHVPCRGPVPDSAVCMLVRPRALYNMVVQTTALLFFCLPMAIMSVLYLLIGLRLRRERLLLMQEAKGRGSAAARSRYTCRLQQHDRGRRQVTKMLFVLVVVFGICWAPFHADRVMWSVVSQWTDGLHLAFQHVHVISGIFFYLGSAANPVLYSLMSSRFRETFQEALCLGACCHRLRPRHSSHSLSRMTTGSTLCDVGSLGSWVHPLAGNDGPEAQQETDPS
Summary of the method: (§1)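 HEK293 cells transiently transfected with human NMUR1 or NMUR2 plasmid (FuGENE6), reseeded 18 h post-transfection at 4.0 × 10^4 cells/well on poly-D-lysine. After 18 h, loaded 40 min with 4 μM Fluo-4-AM in HBSS/HEPES/probenecid buffer pH 7.4 with 1% FCS, then washed. Peptides in buffer with 0.05% BSA and 0.001% Triton X-100. Maximal FLIPR signal expressed as % of hNMU at 1000 nM.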

[4] = target: Neuromedin-U receptor 2 (Homo sapiens, UniProt Q9GZQ4); assay: Agonist activity at human NMUR2 expressed in HEK293 cells at 1 to 100 nM by calcium mobilization assay relative to NMU; summary of the method: as §1
Chain of Neuromedin-U receptor 2 (Homo sapiens, UniProt Q9GZQ4) (Q9GZQ4 whole entry): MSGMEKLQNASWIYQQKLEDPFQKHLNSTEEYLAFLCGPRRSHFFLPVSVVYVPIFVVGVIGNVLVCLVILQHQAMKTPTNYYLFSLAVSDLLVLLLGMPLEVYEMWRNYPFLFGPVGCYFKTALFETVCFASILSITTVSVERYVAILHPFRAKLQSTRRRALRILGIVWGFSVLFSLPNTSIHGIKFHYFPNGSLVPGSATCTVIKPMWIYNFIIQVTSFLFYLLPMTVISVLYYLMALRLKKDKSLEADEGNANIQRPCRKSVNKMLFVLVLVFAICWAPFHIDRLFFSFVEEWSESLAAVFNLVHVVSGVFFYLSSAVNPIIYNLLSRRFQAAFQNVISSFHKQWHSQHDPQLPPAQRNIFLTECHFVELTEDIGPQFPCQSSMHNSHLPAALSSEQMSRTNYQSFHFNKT

Compound	Activity [3]	Activity [4]	EC50 [1] [nM]	EC50 [2] [nM]
CC(C)C[C@H](NC(=O)[C@H](Cc1ccccc1)NC(=O)[C@@H](N)Cc1ccc(O)cc1)C(=O)N[C@@H](Cc1ccccc1)C(=O)N[C@@H](CCCNC(=N)N)C(=O)N1CCC[C@H]1C(=O)N[C@@H](CCCNC(=N)N)C(=O)N[C@@H](CC(N)=O)C(N)=O	–	–	9.5	3
CC(C)C[C@H](NC(=O)CCc1ccccc1)C(=O)N[C@@H](Cc1ccccc1)C(=O)N[C@@H](CCCNC(=N)N)C(=O)N1CCC[C@H]1C(=O)N[C@@H](CCCNC(=N)N)C(=O)N[C@@H](CC(=O)O)C(N)=O (Hydrocinnamoyl-LFRPRD-NH2)	inactive	inactive	–	–
CC(C)C[C@H](NC(=O)CCc1ccccc1)C(=O)N[C@@H](Cc1ccccc1)C(=O)N[C@@H](CCCNC(=N)N)C(=O)N1CCC[C@H]1C(=O)N[C@@H](CCCNC(=N)N)C(=O)N[C@@H](CCN)C(N)=O (Hydrocinnamoyl-LFRPR[Dab]-NH2)	inactive	inactive	–	–
CC(C)C[C@H](NC(=O)CCc1ccccc1)C(=O)N[C@@H](Cc1ccccc1)C(=O)N[C@@H](CCCCNC(=N)N)C(=O)N1CCC[C@H]1C(=O)N[C@@H](CCCNC(=N)N)C(=O)N[C@@H](CC(N)=O)C(N)=O (Hydrocinnamoyl-LF[hArg]PRN-NH2)	Active	Active	–	–
CC(C)C[C@H](NC(=O)CCc1ccccc1)C(=O)N[C@@H](Cc1ccc(O)cc1)C(=O)N[C@@H](CCCNC(=N)N)C(=O)N1CCC[C@H]1C(=O)N[C@@H](CCCNC(=N)N)C(=O)N[C@@H](CC(N)=O)C(N)=O (Hydrocinnamoyl-LYRPRN-NH2)	inactive	inactive	–	–
CC(C)C[C@H](NC(=O)CCc1ccccc1)C(=O)N[C@@H](CCc1ccccc1)C(=O)N[C@@H](CCCNC(=N)N)C(=O)N1CCC[C@H]1C(=O)N[C@@H](CCCNC(=N)N)C(=O)N[C@@H](CC(N)=O)C(N)=O (Hydrocinnamoyl-L[hPhe]RPRN-NH2)	inactive	inactive	–	–
CC(C)C[C@H](NC(=O)Cc1ccccc1)C(=O)N[C@@H](Cc1ccccc1)C(=O)N[C@@H](CCCNC(=N)N)C(=O)N1CCC[C@H]1C(=O)N[C@@H](CCCNC(=N)N)C(=O)N[C@@H](CC(N)=O)C(N)=O (PhAc-LFRPRN-NH2)	Active	–	–	–
N=C(N)NCCC[C@H](NC(=O)[C@@H]1CCCN1C(=O)[C@H](CCCNC(=N)N)NC(=O)[C@H](Cc1ccccc1)NC(=O)[C@H](Cc1ccccc1)NC(=O)Cn1ccnc1)C(=O)N[C@@H](CC(N)=O)C(N)=O (X1-FFRPRN-NH2)	Active	–	–	–
N=C(N)NCCC[C@H](NC(=O)[C@@H]1CCCN1C(=O)[C@H](CCCNC(=N)N)NC(=O)[C@H](Cc1ccccc1)NC(=O)[C@H](Cc1ccccc1)NC(=O)Cc1ccccn1)C(=O)N[C@@H](CC(N)=O)C(N)=O ({Acetyl(pyridin-2-yl)}-FFRPRN-NH2)	Active	–	–	–
N=C(N)NCCC[C@H](NC(=O)[C@@H]1CCCN1C(=O)[C@H](CCCNC(=N)N)NC(=O)[C@H](Cc1ccccc1)NC(=O)[C@H](Cc1ccccc1)NC(=O)CCc1cccnc1)C(=O)N[C@@H](CC(N)=O)C(N)=O ({Propanoyl(3-(3-pyridyl))}-FFRPRN-NH2)	Active	–	–	–
N=C(N)NCCC[C@H](NC(=O)[C@@H]1CCCN1C(=O)[C@H](CCCNC(=N)N)NC(=O)[C@H](Cc1ccccc1)NC(=O)[C@H](Cc1cccc2ccccc12)NC(=O)CCc1cccnc1)C(=O)N[C@@H](CC(N)=O)C(N)=O ({Propanoyl(3-(3-pyridyl))}-[1Nal]FRPRN-NH2)	Active	–	–	–
N=C(N)NCCC[C@H](NC(=O)[C@@H]1CCCN1C(=O)[C@H](CCCNC(=N)N)NC(=O)[C@H](Cc1ccccc1)NC(=O)[C@H](Cc1ccccc1)NC(=O)c1ccc2ncccc2c1)C(=O)N[C@@H](CC(N)=O)C(N)=O ({Quinoline(6-carbonyl)}-FFRPRN-NH2)	inactive	–	–	–
H-FLFRPRN-NH2	Active	Active	–	–
H-YFLFAPRN-NH2	–	–	2410	156

Now from value to compound, other results behind:

Activity [3]	Activity [4]	Compound	EC50 [1] [nM]	EC50 [2] [nM]
Active	Active	CC(C)C[C@H](NC(=O)[C@@H]1Cc2ccccc2CN1)C(=O)N[C@@H](Cc1ccccc1)C(=O)N[C@@H](CCCNC(=N)N)C(=O)N1CCC[C@H]1C(=O)N[C@@H](CCCNC(=N)N)C(=O)N[C@@H](CC(N)=O)C(N)=O (H-[Tic]LFRPRN-NH2)	–	–
inactive	inactive	CC(C)C[C@H](NC(=O)CCc1ccccc1)C(=O)N[C@@H](Cc1ccccc1)C(=O)N[C@@H](CCCNC(=N)N)C(=O)N1CCC[C@H]1C(=O)N[C@@H](CCCNC(=N)N)C(=O)N[C@@H](C)C(N)=O (Hydrocinnamoyl-LFRPRA-NH2)	–	–
inactive	inactive	CC(C)C[C@H](NC(=O)[C@H](CCCNC(=N)N)NC(=O)[C@@H]1CCCN1C(=O)[C@H](CCCNC(=N)N)NC(=O)[C@H](Cc1ccccc1)NC(=O)[C@H](CC(C)C)NC(=O)CCc1ccccc1)C(N)=O (Hydrocinnamoyl-LFRPRL-NH2)	–	–
inactive	inactive	CC(C)C[C@H](NC(=O)CCc1ccccc1)C(=O)N[C@@H](Cc1ccccc1)C(=O)N[C@@H](CCCNC(=N)N)C(=O)N1CCC[C@H]1C(=O)N[C@@H](CCCNC(=N)N)C(=O)N[C@@H](CCC(N)=O)C(N)=O (Hydrocinnamoyl-LFRPRQ-NH2)	–	–
Active	Active	CC(C)C[C@H](NC(=O)CCc1ccccc1)C(=O)N[C@@H](Cc1ccccc1)C(=O)N[C@@H](CCCNC(=N)N)C(=O)N1CCCC[C@H]1C(=O)N[C@@H](CCCNC(=N)N)C(=O)N[C@@H](CC(N)=O)C(N)=O (Hydrocinnamoyl-LFR[Pip]RN-NH2)	–	–
inactive	inactive	CC(C)C[C@H](NC(=O)CCc1ccccc1)C(=O)N[C@H](C(=O)N[C@@H](CCCNC(=N)N)C(=O)N1CCC[C@H]1C(=O)N[C@@H](CCCNC(=N)N)C(=O)N[C@@H](CC(N)=O)C(N)=O)c1ccccc1 (Hydrocinnamoyl-L[Phg]RPRN-NH2)	–	–
inactive	–	N=C(N)NCCC[C@H](NC(=O)[C@@H]1CCCN1C(=O)[C@H](CCCNC(=N)N)NC(=O)[C@H](Cc1ccccc1)NC(=O)[C@H](Cc1ccccc1)NC(=O)c1ccc2ccccc2n1)C(=O)N[C@@H](CC(N)=O)C(N)=O (Quinaldoyl-FFRPRN-NH2)	–	–
Active	–	N=C(N)NCCC[C@H](NC(=O)[C@@H]1CCCN1C(=O)[C@H](CCCNC(=N)N)NC(=O)[C@H](Cc1ccccc1)NC(=O)[C@H](Cc1ccccc1)NC(=O)Cc1cccnc1)C(=O)N[C@@H](CC(N)=O)C(N)=O ({Acetyl(3-pyridyl)}-FFRPRN-NH2)	–	–
Active	–	N=C(N)NCCC[C@H](NC(=O)[C@@H]1CCCN1C(=O)[C@H](CCCNC(=N)N)NC(=O)[C@H](Cc1ccccc1)NC(=O)[C@H](Cc1ccccc1)NC(=O)Cc1ccncc1)C(=O)N[C@@H](CC(N)=O)C(N)=O ({Acetyl(4-pyridyl)}-FFRPRN-NH2)	–	–
Active	–	CC(C)C[C@H](NC(=O)CCc1cccnc1)C(=O)N[C@@H](Cc1ccccc1)C(=O)N[C@@H](CCCNC(=N)N)C(=O)N1CCC[C@H]1C(=O)N[C@@H](CCCNC(=N)N)C(=O)N[C@@H](CC(N)=O)C(N)=O ({Propanoyl(3-(3-pyridyl))}-LFRPRN-NH2)	–	–
Active	–	N=C(N)NCCC[C@H](NC(=O)[C@@H]1CCCN1C(=O)[C@H](CCCNC(=N)N)NC(=O)[C@H](Cc1ccccc1)NC(=O)[C@H](Cc1c[nH]c2ccccc12)NC(=O)CCc1cccnc1)C(=O)N[C@@H](CC(N)=O)C(N)=O ({Propanoyl(3-(3-pyridyl))}-WFRPRN-NH2)	–	–
–	Active	CCC[C@H](NC(=O)[C@H](CC(C)C)NC(=O)CCC1CCCCC1)C(=O)N[C@@H](CN)C(=O)N1CCC[C@H]1C(=O)N[C@@H](CCCNC(=N)N)C(=O)N[C@@H](CC(N)=O)C(N)=O ({Propanoyl(3-cHex)}-L[Nva][Dap]PRN-NH2)	–	–
